Results published in PubChem BioAssay.
The source made the active and inactive calls.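 Rule for the calls, unless noted: active = viability at or under a set limit in both replicates, limit being median viability minus 3 SD (cut at about 48% in these data, passing the limit was not always enough); inconclusive = at or under the limit in just one replicate; inactive = at or above the limit in both replicates.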 Square brackets hold non-standard residues; d marks the D form. Peptide text beside a SMILES is read from it. * marks the point of attachment. ξ: configuration not given here. Piv = CC(C)(C)C(=O)*; ξNva = CCCC(N)C(=O)O

Columns and labels:
[1] = Her2 expression decrease, cell viability multiplex – SKBR3 breast tumor cells, AlphaScreen, ATP viability, primary screen (AID 461;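 active = Her2 level under about 52% in both replicate screens, with viability over 70% of control, limit read from the data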;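 for Her2 level: lower value means less Her2 protein in the cells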;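 for viability: percent of carrier control wells set as 100% viability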); details: SKBR3 Her2 protein level, 18-24 h, measured here: SKBR3 viability, ATP luminescence, at 10 µM
[2] = molecular target: Receptor tyrosine-protein kinase erbB-2 (Homo sapiens) (UniProt P04626); experiment: as above; details: 18-24 h, at 10 µM, stronger effect = lower value
[3] = reduced viability of SK-BR-3 breast cancer cells – cell-based, 24 h, human, pilot screen (AID 572;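 active = viability at or below 10% of carrier control in both of two separate runs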;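 note: compound exposure lasted between 18 and 24 h rather than exactly 24 h; 100% = carrier-treated control wells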); details: SK-BR-3 viability, CellTiter-Glo luminescence, at 10 µM, stronger effect = lower value
[4] = HUVEC growth inhibition – cell-based, human, primary screen (AID 575;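 active = viability at or below 30% in both replicate assays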;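 note: 100% = median of untreated cell wells with 0.1% DMSO on each plate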); details: HUVEC proliferation, CellTiter-Glo luminescence, 72 h; at 10 µM; stronger effect = lower value
Method in brief: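 Test system: HUVEC primary cells. Quantity: 1250 endothelial cells in each well. Dosing: single-point 10 µM, DMSO 0.1% final. Incubation: 72 h treatment at 37 °C. Measured by: CTG luminescence. Control set: DMSO cell controls and MePR drug controls. Plate: collagen-coated 384-well format.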

[5] = H69AR cell proliferation blockers – human, duplicate replicates, primary screen (AID 580); details: H69AR lung tumor cells viability, ATP luminescence, 72 h; at 10 µM; stronger effect = lower value;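 note: 100% = mean luminescence of untreated wells and 0% = no signal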
[6] = MRP1 drug-resistance reversers in H69AR cells – cell-based, doxorubicin co-treatment, pilot screen (AID 601;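 active = viability loss from added drug above about 55%, and viability with drug at most 40%, in both replicates, limit read from the data, passing the limit was not always enough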); details: CellTiter-Glo, 72 h, at 10 µM; for differential viability (reversal): stronger effect = higher value
[7] = yeast transport mutant growth inhibition pilot in 384-well plates, post-Golgi transport modulator project (AID 636; in the data active = inhibition above about 31%); details: absorbance 615 nm, about 18 h, stronger effect = higher value
[8] = growth suppression of yeast trafficking mutant, preliminary HTS, modulators of trafficking downstream of Golgi apparatus project, 1536-format plate, OD 615 nm (AID 637; in the data active = inhibition above about 30%); details: yeast transport mutant growth, absorbance 615 nm, 18 h; stronger effect = higher value
[9] = H69AR cells + 2 uM doxorubicin, measured here: viability with 2 uM doxorubicin, stronger effect = lower value
[10] = H69AR cells, compound alone cytotoxicity

Receptor tyrosine-protein kinase erbB-2 (Homo sapiens), sequence (P04626 whole entry, looked up): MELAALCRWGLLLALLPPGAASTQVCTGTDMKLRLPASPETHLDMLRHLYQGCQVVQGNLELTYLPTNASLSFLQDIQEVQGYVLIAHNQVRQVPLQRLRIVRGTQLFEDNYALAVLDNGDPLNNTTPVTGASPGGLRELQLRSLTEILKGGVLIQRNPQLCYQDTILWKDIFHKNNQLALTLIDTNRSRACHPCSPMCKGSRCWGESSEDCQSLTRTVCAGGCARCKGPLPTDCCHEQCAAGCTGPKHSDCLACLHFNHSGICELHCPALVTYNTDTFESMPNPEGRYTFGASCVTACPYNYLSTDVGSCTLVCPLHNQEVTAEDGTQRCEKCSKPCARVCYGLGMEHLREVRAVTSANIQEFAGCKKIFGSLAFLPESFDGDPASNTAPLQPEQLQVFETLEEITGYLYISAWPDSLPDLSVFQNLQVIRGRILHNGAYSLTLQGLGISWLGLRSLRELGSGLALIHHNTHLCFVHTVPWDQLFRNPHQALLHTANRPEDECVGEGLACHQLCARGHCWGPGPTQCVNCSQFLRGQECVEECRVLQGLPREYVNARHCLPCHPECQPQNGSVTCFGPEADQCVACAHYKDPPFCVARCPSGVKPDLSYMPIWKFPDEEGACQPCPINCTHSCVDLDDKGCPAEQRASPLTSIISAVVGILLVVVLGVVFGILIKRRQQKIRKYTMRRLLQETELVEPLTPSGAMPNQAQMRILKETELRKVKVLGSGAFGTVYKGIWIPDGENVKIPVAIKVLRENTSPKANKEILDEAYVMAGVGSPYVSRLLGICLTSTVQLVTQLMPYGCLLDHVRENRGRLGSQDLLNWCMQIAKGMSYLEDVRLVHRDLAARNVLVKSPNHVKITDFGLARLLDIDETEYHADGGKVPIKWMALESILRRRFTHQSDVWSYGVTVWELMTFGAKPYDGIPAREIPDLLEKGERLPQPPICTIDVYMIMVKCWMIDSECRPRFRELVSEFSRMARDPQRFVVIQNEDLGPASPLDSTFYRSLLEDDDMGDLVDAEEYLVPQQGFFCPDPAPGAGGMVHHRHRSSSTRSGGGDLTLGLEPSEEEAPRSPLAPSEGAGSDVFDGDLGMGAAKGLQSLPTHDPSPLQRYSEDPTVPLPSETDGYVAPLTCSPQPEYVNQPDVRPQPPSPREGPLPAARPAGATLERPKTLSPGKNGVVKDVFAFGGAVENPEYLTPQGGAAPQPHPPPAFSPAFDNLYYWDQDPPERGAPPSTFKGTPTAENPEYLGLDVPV

| SMILES | viability [1] [%] | Her2 level [2] | viability [3] | viability [4] | viability [5] | differential viability (reversal) ([6]; H69AR cells + 2 uM doxorubicin) | viability [6, 9] [%] | viability [6, 10] [%] | inhibition [7] | inhibition [8] |
| --- | --- | --- | --- | --- | --- | --- | --- | --- | --- | --- |
| CN(C)S(=O)(=O)c1ccc(C(=O)Nc2ccccc2C(=O)O)cc1 | 102 | 88.5% (inactive) | 102% (inactive) | 102% (inactive) | 94.6% (inactive) | -1.06% (inactive) | 95.7 | 94.6 | -3.03% (inactive) | -3.17% (inactive) |
| C/C(N)=C(\C#N)C(=O)NCCc1ccccn1 | 81 | 102% (inactive) | 81% (inactive) | 108% (inactive) | 114% (inactive) | 7.44% (inactive) | 107 | 114 | -1.45% (inactive) | 1.48% (inactive) |
| O=C(CSc1ncnc2c1oc1ccccc12)NCc1ccco1 | 140 | 60% (inactive) | 140% (inactive) | 83.7% (inactive) | 76.4% (inactive) | -5.7% (inactive) | 82.1 | 76.4 | -6.27% (inactive) | 2.62% (inactive) |
| COc1cccc(N2C(=O)C(O)=C(C(C)=O)C2c2ccc(OC)c(OC)c2)c1 (stereo not given) | 94.5 | 94% (inactive) | 94.5% (inactive) | 109% (inactive) | 100% (inactive) | 7.03% (inactive) | 93 | 100 | 0.26% (inactive) | 4.75% (inactive) |
| O=C(CN1CCOCC1)N1CCN(C(=O)CN2CCOCC2)CC1 | 102 | 99.5% (inactive) | 102% (inactive) | 93.7% (inactive) | 104% (inactive) | 15.6% (inactive) | 88.9 | 104 | -3.73% (inactive) | 1.97% (inactive) |
| CCOC(=O)CCCn1nc(C)n2c(cc3sccc32)c1=O | 87.5 | 94.5% (inactive) | 87.5% (inactive) | 91.8% (inactive) | 102% (inactive) | 20.7% (inactive) | 81 | 102 | -5.07% (inactive) | -3.77% (inactive) |
| C/C(=N\O)C(=O)NCc1ccccn1 | 102 | 134% (inactive) | 102% (inactive) | 85.3% (inactive) | 92.2% (inactive) | -4.16% (inactive) | 96.4 | 92.2 | 4.61% (inactive) | 11.2% (inactive) |
| Cc1csc(NC(=O)CSc2nsc(SCC(=O)Nc3nc(C)cs3)c2C#N)n1 | 94.5 | 69% (inactive) | 94.5% (inactive) | 58.7% (inactive) | 6.57% (active) | -1.3% (inactive) | 7.88 | 6.57 | -6.67% (inactive) | -1.43% (inactive) |
| CCNc1nc(N2CCOCC2)nc(N(c2ccccc2)c2ccccc2)n1 | 80.5 | 97% (inactive) | 80.5% (inactive) | 62.2% (inactive) | 84.2% (inactive) | 4.78% (inactive) | 79.4 | 84.2 | -3.55% (inactive) | -10% (inactive) |
| Cc1onc(-c2ccccc2Cl)c1C(=O)NCc1cccnc1 | 103 | 102% (inactive) | 103% (inactive) | 110% (inactive) | 94.5% (inactive) | 9.16% (inactive) | 85.4 | 94.5 | -4.8% (inactive) | 6.13% (inactive) |
| C=CCN(C(=O)CNC(=O)c1ccco1)C(C(=O)NC1CCCCC1)c1ccccc1F (stereo not given) | 108 | 108% (inactive) | 108% (inactive) | 96.2% (inactive) | 100% (inactive) | 6.92% (inactive) | 93.5 | 100 | -2.43% (inactive) | 1.27% (inactive) |
| COC(=O)c1ccc(NC(=O)CN2CCN(c3ccc(Cl)cc3)CC2)cc1 | 96.5 | 100% (inactive) | 96.5% (inactive) | 104% (inactive) | 96.1% (inactive) | -0.5% (inactive) | 96.6 | 96.1 | 0.13% (inactive) | 12.9% (inactive) |
| Cc1cc(C2C(C#N)=C(N)SC(N)=C2C#N)c(C)s1 | 107 | 100% (inactive) | 107% (inactive) | 82.4% (inactive) | 94.7% (inactive) | 7.28% (inactive) | 87.5 | 94.7 | -2.89% (inactive) | 7.21% (inactive) |
| CC(C)(C)n1nnnc1CN1CCC(NC(=O)NC2CCCCC2)CC1 | 95 | 72% (inactive) | 95% (inactive) | 97% (inactive) | 106% (inactive) | 15.1% (inactive) | 91.3 | 106 | -5.53% (inactive) | -2.5% (inactive) |
| O=C(Nc1nccs1)NC(C(F)(F)F)C(F)(F)F | 104 | 87.5% (inactive) | 104% (inactive) | 93% (inactive) | 95.1% (inactive) | -0.09% (inactive) | 95.1 | 95.1 | -6.44% (inactive) | -0.16% (inactive) |
| COc1ccc(OC)c(C2C(C#N)=C(N)Oc3cc(C)[nH]c(=O)c32)c1 (stereo not given) | 92 | 84.5% (inactive) | 92% (inactive) | 83.8% (inactive) | 99.5% (inactive) | 0.505% (inactive) | 99 | 99.5 | -3.87% (inactive) | 0.49% (inactive) |
| COC(=O)c1ccccc1NC(=O)c1cc(-c2ccc(OC)c(OC)c2)on1 | 99 | 90.5% (inactive) | 99% (inactive) | 114% (inactive) | 77.8% (inactive) | 5.72% (inactive) | 72 | 77.8 | -7.57% (inactive) | -8% (inactive) |
| O=C(NCc1ccc2c(c1)OCO2)c1cc2n(n1)C(C(F)(F)F)CC(c1ccc3c(c1)OCO3)N2 (stereo not given) | 98 | 82% (inactive) | 98% (inactive) | 73.8% (inactive) | 84.2% (inactive) | 9.51% (inactive) | 74.7 | 84.2 | -2.89% (inactive) | 5% (inactive) |
| Cc1ccccc1-c1noc(N)c1C#N | 110 | 70.5% (inactive) | 110% (inactive) | 92.3% (inactive) | 90% (inactive) | 1.42% (inactive) | 88.6 | 90 | -5.68% (inactive) | 4% (inactive) |
| CCOC(=O)C1CCCN(CCCc2ccccc2)C1 (stereo not given) | 104 | 91% (inactive) | 104% (inactive) | 105% (inactive) | 90.8% (inactive) | 3.21% (inactive) | 87.6 | 90.8 | -5.47% (inactive) | -1.9% (inactive) |
| COc1cccc(C2=NOC(C(=O)Nc3ccc(C(C)=O)cc3)C2)c1 (stereo not given) | 96 | 98.5% (inactive) | 96% (inactive) | 96.6% (inactive) | 100% (inactive) | 16.6% (inactive) | 83.6 | 100 | -1.58% (inactive) | -4.73% (inactive) |
| C=CCn1c(=O)/c(=C/c2ccc(O)cc2)s/c1=C(/C#N)c1nnc2n1CCCCC2 | 93.5 | 103% (inactive) | 93.5% (inactive) | 83.4% (inactive) | 85.5% (inactive) | 8.51% (inactive) | 77 | 85.5 | -5.27% (inactive) | -2.83% (inactive) |
| CC1=C(C(=O)Nc2ccccc2)C(c2cccs2)C(C#N)=C(SCC#N)N1 (stereo not given) | 104 | 96.5% (inactive) | 104% (inactive) | 64% (inactive) | 82.8% (inactive) | -13.4% (inactive) | 96.2 | 82.8 | -0.4% (inactive) | 19.2% (inactive) |
| Cc1ccc(S(=O)(=O)C2(C(=O)Nc3nccs3)CC2)cc1 | 95 | 95% (inactive) | 95% (inactive) | 93.7% (inactive) | 101% (inactive) | 5.59% (inactive) | 95 | 101 | -2.44% (inactive) | -2.33% (inactive) |
| O=C(Nc1ccc(O)cc1)C1CCCN1S(=O)(=O)c1ccc(F)cc1 (stereo not given) | 97.5 | 92% (inactive) | 97.5% (inactive) | 91.6% (inactive) | 97.3% (inactive) | 2.53% (inactive) | 94.7 | 97.3 | -1.47% (inactive) | 1.64% (inactive) |
| COCCn1c(COc2ccc(Cl)cc2)nnc1SCC(N)=O | 85.5 | 84.5% (inactive) | 85.5% (inactive) | 98.8% (inactive) | 109% (inactive) | 18.1% (inactive) | 90.8 | 109 | -5.41% (inactive) | 2.54% (inactive) |
| CC(NC(=O)COc1ccccc1)C(=O)NC1=NCCS1 (stereo not given) | 89 | 124% (inactive) | 89% (inactive) | 88.8% (inactive) | 94.4% (inactive) | 3.6% (inactive) | 90.8 | 94.4 | -4.36% (inactive) | -11.8% (inactive) |
| CCCC(NC(=O)CNC(=O)C(C)(C)C)C(=O)O (stereo not drawn) (Piv-Gly-[ξNva]-OH) | 91 | 91.5% (inactive) | 91% (inactive) | 96.1% (inactive) | 97.5% (inactive) | 1.52% (inactive) | 96 | 97.5 | -2% (inactive) | -3.71% (inactive) |
| CC(=O)c1nnn(-c2nc(N3CCCC3)nc(N(c3ccccc3)c3ccccc3)n2)c1C | 87 | 76% (inactive) | 87% (inactive) | 97.8% (inactive) | 82.7% (inactive) | 5.7% (inactive) | 77 | 82.7 | -2.89% (inactive) | -3.45% (inactive) |
